Bioassay records (PubChem BioAssay)
TAAR1 ag: agonists of human TAAR1; Q96RJ0; CHO RD-HGA16 TAAR1, Fluo-8 calcium fluorescence; vehicle wells 0%, saturating PEA agonist 100%; activation, % at 3 µM; 360,000 tested, 0.99% active; AID 624467;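 active = activation above the mean activation of all test compounds in the run plus 3 SD, cut at about 38% in these data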
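Test system: RD-HGA16 (CHO) cells co-expressing Gα16 and hTAAR1; dosing: one-point dosing at 3 µM (nominal); timing: 17-24 h seeding, 75 min 37 °C dye, 30 min RT; signal: kinetic Fluo-8 calcium fluorescence; read-out basis: % activation relative to PEA EC100 response; controls: DMSO and PEA EC100; replicates: n 1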
OX1R antag-1: OX1R (human) antagonism | inhibition, % at 6.6 µM | AID 485270 | OX1R-expressing cells, FRET antagonist read-out | 330,000 tested, 1.8% active; in the data active = inhibition mostly above about 38%, no sharp cut-off; inactive = mostly below about 40%;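 note: 0% = agonist challenge alone and 100% = reference antagonist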
TAAR1 antag: antagonists of human TAAR1; CHO RD-HGA16 TAAR1, Fluo-8 calcium fluorescence, antagonist; inhibition, % at 3 µM; 360,000 tested, 1.5% active; AID 624466; Q96RJ0;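 active = inhibition above a per-plate cutoff, the mean inhibition of test compounds on that plate plus 3 SD, cut at about 49% in these data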;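 note: 0% = DMSO plus EC80 beta-PEA response and 100% = DMSO alone without agonist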
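Material: RD-HGA16 CHO cells with stable hTAAR1 and Gα16; Dosing: single nominal final test compound concentration of 3 µM; Schedule: seeding 17-24 h prior, 75-min 37 °C, 30-min RT dye loading; Detection: kinetic Fluo-8 calcium fluorescence measurement; Measure: % inhibition from peak post-agonist over basal fluorescence ratio; Benchmarks: vehicle and agonist controls.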
NTR1 ag: NTR1 (human) agonism. 330,000 tested, 0.17% active. NTR1-U2OS beta-arrestin-GFP spot imaging, agonist mode. activation, % at 20 µM. P30989;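 active = activation at or above 40% of the spot to cytoplasm intensity ratio, with at least 20 cells analyzed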;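 note: 0% = DMSO without peptide and 100% = 100 nM NTR1 peptide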
Target sequence (P30989 whole entry, looked up): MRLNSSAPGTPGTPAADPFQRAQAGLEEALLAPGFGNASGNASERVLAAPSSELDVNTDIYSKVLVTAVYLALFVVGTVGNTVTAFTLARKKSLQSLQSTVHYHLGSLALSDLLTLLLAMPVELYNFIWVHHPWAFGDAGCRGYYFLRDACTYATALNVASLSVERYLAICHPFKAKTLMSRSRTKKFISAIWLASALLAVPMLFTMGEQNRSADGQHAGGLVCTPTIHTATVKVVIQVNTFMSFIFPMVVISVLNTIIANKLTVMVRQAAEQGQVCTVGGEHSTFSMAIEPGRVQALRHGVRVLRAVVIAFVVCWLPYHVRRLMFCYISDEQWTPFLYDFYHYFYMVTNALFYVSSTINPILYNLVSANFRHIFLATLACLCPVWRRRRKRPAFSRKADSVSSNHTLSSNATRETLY
CHO parental Ca: counter-screen for OX1R antagonists: effect in parental CHO cells; parental CHO-K1, ATP-induced calcium, Fluo-8 fluorescence; inhibition, % at 5.6 µM; 330,000 tested, 0.63% active;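 active = inhibition above that plate's mean sample inhibition plus 3 SD, cut at about 26% in these data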;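 note: 0% = ATP-challenged DMSO wells and 100% = DMSO wells without ATP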
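test system = CHO parental line | reagent = ATP stimulus | measured by = intracellular calcium via Fluo-8 no-wash fluorescent dye | control set = ATP and no-ATP DMSO wells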
OX1R antag-2: antagonists of human orexin 1 receptor. O43613. CHO/OX1R cells, Fluo-8 calcium fluorescence, orexin A. inhibition, % at 5 µM. 330,000 tested, 0.43% active. AID 434989;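 active = inhibition above its plate's threshold, mean inhibition of all tested compounds on the plate plus 3 SD, cut at about 37% in these data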;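 note: 0% = orexin A challenge wells and 100% = SB-334867-A antagonist wells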
Starred values were filed as active, the others as inactive; . = not tested or not shown. This is a sample that favours compounds with a hit; in the whole collection about 4% have one here.

SMILES | TAAR1 ag | OX1R antag-1 | TAAR1 antag | NTR1 ag | CHO parental Ca | OX1R antag-2
C#CCOCCOCCOCCNc1nc(N2CCN(C(=O)CCCCCCCCCCNC(=O)[C@H]([C@@H](C)CC)n3cc(CCCCCN)nn3)CC2)nc(N2CCN(C(=O)CCCCCCCCCCNC(=O)[C@H](CO)n3cc(CCCCCN)nn3)CC2)n1 | . | 8 | . | 8 | 68* | 21
COc1ncnc2c1ncn2CCCNCc1ccc(C)o1 | 0 | . | 3 | . | . | .
CCc1nnc(N/N=C/c2c(F)cccc2Cl)n1N | 0 | 71* | -14 | 2 | -6 | -5
CC(C)=CC(=O)NCCc1ccccc1 | 42* | 6 | 14 | -1 | -17 | 7
COCCN1CCN(C(=O)c2ccc3c(c2)S(=O)(=O)c2ccccc2C3=O)CC1 | 5 | 66* | -2 | 0 | -18 | -1
CC1(C)CC(=O)C(N=Nc2ccc(OC(F)F)cc2)=C(O)C1 | 0 | 56* | -2 | -1 | -8 | -16
O=C(COC(=O)c1ccc([N+](=O)[O-])o1)NCCc1ccccc1 | 17 | 32* | -7 | 1 | -5 | 6
Cc1ccc(C)c(OCCC(=O)OCC(=O)NCc2ccccc2)c1 | -2 | 16 | -27 | 0 | 5 | -20
CSc1nc(-c2ccccc2)nc(C(C)C)n1 | 5 | 7 | -4 | 2 | -8 | 3
CC(C)(C)OC(=O)NCCCCCc1cn([C@@H](CO)C(=O)NCCCCCCCCCCC(=O)N2CCN(C(=O)OC(C)(C)C)CC2)nn1 | 35 | 71* | 87* | 82* | 96* | 74*
COc1cc(/C=C2\SC(=S)NC2=O)ccc1OS(=O)(=O)c1ccccc1 | . | 80* | . | 12 | 11 | 10
Cc1c(C(=O)O)cccc1-c1ccc(/C=N/n2cnnc2)o1 | 7 | 22 | -10 | 1 | -2 | -6
COc1ccc(-c2cc(-c3c(O)c(OC)c4occc4c3OC)[nH]n2)cc1 | 6 | 19 | 7 | 18 | -17 | -22
c1coc(-c2nc3ccccc3nc2-c2ccco2)c1 | 0 | 43* | -3 | 3 | -23 | -3
C/C(=N\Nc1nc2ccccc2s1)c1ccc(Br)s1 | 4 | 36 | 5 | 10 | -10 | -7
CCn1nnc(NC(=O)c2ccc([N+](=O)[O-])o2)n1 | 4 | 69* | -23 | 1 | -4 | -3
C/C(=N\NC(=S)NC1CCCCC1)c1ccc(OC(F)F)cc1OC(F)F | 0 | 37 | 23 | 1 | 41* | 28
O=C(Cc1ccc([N+](=O)[O-])cc1)Nc1cc(C(F)(F)F)cc(C(F)(F)F)c1 | 2 | 8 | -13 | -1 | 12 | 0
COc1ccc(C#Cc2c(-c3ccccc3OC)oc3ccccc23)cc1 | 6 | . | -3 | . | . | .
CC(C)Oc1ccc(C(=O)OCC(=O)NC2CCCCCC2)cc1 | 11 | 12 | 7 | 2 | -4 | -2
COc1cc(C(=O)NC(=S)N(CCc2ccccc2)CCc2ccccc2)cc(OC)c1OC | 6 | 5 | 53* | 2 | -14 | -18
COn1c(=O)c(-c2ccc(C)cc2)[n+]([O-])c2ccccc21 | -3 | 33 | 1 | 0 | -16 | -16
COc1ccc(CCNCC(O)c2ccccc2)cc1 (stereo not given) | 10 | -4 | -21 | 3 | -7 | -12
O=C(CN1C(=O)S/C(=C/c2ccncc2)C1=O)N1CCOCC1 | 2 | 38 | -26 | 0 | 2 | -4
COc1cccc(CNC(=O)c2ccc(S(=O)(=O)N3CCCCC3)cc2)c1 | 9 | . | 51* | . | . | .
SMILES | TAAR1 ag | OX1R antag-1 | TAAR1 antag | NTR1 ag | CHO parental Ca | OX1R antag-2
Cc1cccc(C2(c3cccc(C)c3)CC2C(=O)Nc2ccc([N+](=O)[O-])cc2O)c1 (stereo not given) | 3 | 40 | 58* | 20 | -6 | 5
S=C(NCc1ccccc1)N1CCn2cccc2C1c1cccnc1 (stereo not given) | 8 | . | 2 | . | . | .
O=C(Nc1ccc(F)cc1)C(c1cc2ccccc2o1)N1CCN(c2cccc(C(F)(F)F)n2)CC1 (stereo not given) | 0 | . | -11 | . | . | .
N#Cc1cccc(NC(=O)COC(=O)c2cccc(N3C(=O)c4ccccc4C3=O)c2)c1 | 8 | 26 | 60* | 1 | -8 | -5
Cn1nc(CC(=O)Nc2ccc3c(c2)OCCO3)c2ccccc2c1=O | 6 | 51 | 26 | -1 | 48* | 47*
CC(=O)c1cccc(NC(=O)CN(C)S(=O)(=O)c2cccc3nsnc23)c1 | 5 | 44* | -12 | 1 | -20 | -67
COCc1cc(N2CCN(C(=O)OC(C)(C)C)C[C@H]2C)ccc1N1CC[C@@H](O)C1 | 2 | . | 5 | . | . | .
CCNC(=O)N1CCN(c2ccc(N3CCN(Cc4ccccc4)[C@@H](C)C3)c(C)c2)[C@H](C)C1 | 4 | . | 17 | . | . | .
Cc1ccsc1C(=O)OCC(=O)N1C(C)CCCC1C (stereo not given) | 7 | 12 | 1 | 0 | -8 | 7
CC(=O)c1ccc(OCC(=O)NC2CCCN(Cc3ccccc3F)C2)cc1 (stereo not given) | 1 | . | -7 | 0 | . | .
Cc1c(-c2ccc(O)cc2)nc2nc(-c3ccccc3)c(-c3ccccc3)nn12 | . | 27 | . | -3 | 90* | 99*
CCC(CO)Oc1cc(NCc2cccc(O)c2)c2ncn(C(C)C)c2c1 (stereo not given) | 8 | 13 | 4 | -2 | -10 | -15
CCOC(=O)c1c(NC(=O)CSc2nnc(-c3c[nH]c4ccccc34)n2CCOC)sc2c1CCCCC2 | -1 | 45* | -25 | 12 | -9 | 13
Cc1cc(NC(=O)CSc2nnc(NCc3ccccc3)s2)no1 | -2 | 11 | -1 | 0 | 28 | -4
Cc1ccccc1N1C(=O)c2ccccc2N2C(=O)c3ccccc3C12 (stereo not given) | -1 | 23 | -11 | -1 | -2 | -8
Cc1nn(-c2ccccc2)c(N)c1N=O | 1 | 61* | -13 | 0 | -6 | -8
CC(=O)Nc1cccc(C(=O)OCc2ccc([N+](=O)[O-])cc2)c1 | 1 | 18 | -11 | -2 | -5 | -8
CCOC(=O)C(C)Sc1nc2c(cnn2-c2ccc(F)cc2)c(=O)[nH]1 (stereo not given) | 2 | 9 | -39 | 5 | 0 | -21
N#Cc1cc2ccccc2nc1SCc1ccccn1 | 34 | 49* | 13 | 4 | 1 | 18
Cc1ccc(S(=O)(=O)N2[C@@H](c3ccc(C(C)(C)C)cc3)C(C(=O)O)=CC[C@H]2c2ccc(C(C)C)cc2)cc1 | 3 | -8 | 31 | 11 | 29 | 7
Cc1cc(C)c(CN2CCN(CCCn3ccc(NC(=O)OCc4ccccc4)nc3=O)CC2)c(C)c1 | 16 | . | -8 | . | . | .
O=C(NCc1ccco1)c1cccc2c1C(=O)c1ccc(/C=C/c3ccccc3)cc1S2(=O)=O | 13 | 16 | 51* | 4 | -4 | 6
COC(=O)C1=C(C)N(Cc2ccc(F)cc2)C(=S)NC1c1ccc(Cl)cc1 (stereo not given) | -1 | . | 17 | . | . | .
CC(C)(C)OC(=O)N[C@@H](Cc1ccccc1)c1nnc(S(=O)(=O)Cc2ccccc2)o1 | 10 | 20 | 21 | 8 | 32* | 30
